# Measurements reported in ChEMBL document CHEMBL1128288, “7-Azetidinylquinolones as antibacterial agents. 3. Synthesis, properties and structure-activity relationships of the stereoisomers containing a 7-(3-amino-2-methyl-1-azetidinyl) moiety” (J Med Chem, 1995).
# Assays:
# Type in all cases: functional
# Staphylococcus aureus [1] = experiment: In vivo efficacy as ED50 against Staphylococcus aureus HS-93 by oral administration in mice.; conditions: Staphylococcus aureus, po; read-out: ED50
# Method in brief: (§1)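 Mice, 4 groups of 10, infected intraperitoneally with slightly more than the LD100 of the organism. A single oral dose was given immediately after infection, with four doses (one per group) chosen from in vitro activity. Survival was scored after one week. ED50 (total dose, mg/kg, protecting 50%) was interpolated among group survival rates.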
# Enterococcus faecalis = experiment: In vitro antibacterial activity measured as minimum inhibitory concentration was evaluated on Streptococcus faecalis ATCC 10541 (Sf).; conditions: Enterococcus faecalis, ATCC 10541; read-out: MIC
# Method in brief: (§2)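 Serial 2-fold agar dilution in Mueller Hinton medium, run side by side with reference quinolones. Inoculum 10^5 cfu/mL; compound range 0.007–16 µg/mL.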
# Escherichia coli [2] = experiment: In vivo efficacy as ED50 against Escherichia coli HM-42 by oral administration in mice.; conditions: Escherichia coli, po; read-out: ED50; method in brief: as §1
# Pseudomonas aeruginosa [3] = experiment: In vitro antibacterial activity measured as minimum inhibitory concentration was evaluated on Pseudomonas aeruginosa ATCC 10145 (Pa).; conditions: Pseudomonas aeruginosa, ATCC 10145; read-out: MIC; method in brief: as §2
# Escherichia coli [4] = experiment: In vitro antibacterial activity measured as minimum inhibitory concentration, was evaluated on Escherichia coli ATCC 23559(Ec).; conditions: Escherichia coli, ATCC 23559; read-out: MIC; method in brief: as §2
# Proteus vulgaris = experiment: In vitro antibacterial activity measured as minimum inhibitory concentration was evaluated on proteus vulgaris ATCC 8427 (Pv).; conditions: Proteus vulgaris, ATCC 8427; read-out: MIC; method in brief: as §2
# Pseudomonas aeruginosa [5] = experiment: In vivo efficacy as ED50 against Pseudomonas aeruginosa HS-116 by oral administration in mice.; conditions: Pseudomonas aeruginosa, po; read-out: ED50; method in brief: as §1
# [6] = tested on: Staphylococcus epidermidis; experiment: In vitro antibacterial activity measured as minimum inhibitory concentration was evaluated on Staphylococcus epidermidis ATCC 155-1 (Se).; conditions: Staphylococcus epidermidis, ATCC 155-1; read-out: MIC; method in brief: as §2
# Bacillus subtilis = experiment: In vitro antibacterial activity measured as minimum inhibitory concentration was evaluated on Bacillus subtilis ATCC 6633(Bs).; conditions: Bacillus subtilis, ATCC 6633; read-out: MIC; method in brief: as §2
# Bacillus cereus = experiment: In vitro antibacterial activity measured as minimum inhibitory concentration was evaluated on Bacillus cereus ATCC 11778 (Bc).; conditions: Bacillus cereus, ATCC 11778; read-out: MIC; method in brief: as §2
# Morganella morganii = experiment: In vitro antibacterial activity measured as minimum inhibitory concentration was evaluated on morganella morganii ATCC 8019 (Mm).; conditions: Morganella morganii, ATCC 8019; read-out: MIC; method in brief: as §2
# Klebsiella pneumoniae = experiment: In vitro antibacterial activity measured as minimum inhibitory concentration was evaluated on klebsiella pneumoniae ATCC 10031 (Kp).; conditions: Klebsiella pneumoniae, ATCC 10031; read-out: MIC
# Method in brief: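 Serial 2-fold agar dilution in Mueller Hinton medium, run side by side with reference quinolones.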
# Enterobacter cloacae = experiment: In vitro antibacterial activity measured as minimum inhibitory concentration, was evaluated on Enterobacter cloacae ATCC 23355 (Ecl).; conditions: Enterobacter cloacae, ATCC 23355; read-out: MIC
# Staphylococcus aureus [7] = experiment: In vitro antibacterial activity measured as minimum inhibitory concentration was evaluated on Staphylococcus aureus ATCC 25178 (Sa).; conditions: Staphylococcus aureus, ATCC 25178; read-out: MIC; method in brief: as §2
MIC (Enterococcus faecalis) [µg/mL],MIC (Pseudomonas aeruginosa [3]) [µg/mL],MIC (Escherichia coli [4]) [µg/mL],MIC (Proteus vulgaris) [µg/mL],MIC [6] [µg/mL],MIC (Bacillus subtilis) [µg/mL],MIC (Bacillus cereus) [µg/mL],MIC (Morganella morganii) [µg/mL],MIC (Klebsiella pneumoniae) [µg/mL],MIC (Enterobacter cloacae) [µg/mL],MIC (Staphylococcus aureus [7]) [µg/mL],SMILES,ED50 (Staphylococcus aureus [1]) [mg/kg],ED50 (Escherichia coli [2]) [mg/kg],ED50 (Pseudomonas aeruginosa [5]) [mg/kg]
2,2,0.12,0.5,,,,,,,,CC1C(N)CN1c1c(F)cc2c(=O)c(C(=O)O)cn(-c3ccc(F)cc3)c2c1F (stereo not given),5.7,2.5,55
,0.5,0.03,,0.06,0.03,0.03,,,,,CC1C(N)CN1c1c(F)cc2c(=O)c(C(=O)O)cn(-c3ccc(F)cc3F)c2c1Cl (stereo not given),,,
0.06,,0.015,0.03,0.03,0.03,0.03,0.03,0.015,0.03,0.03,CC1C(N)CN1c1c(F)cc2c(=O)c(C(=O)O)cn(C3CC3)c2c1Cl (stereo not given),9.6,2.8,38
2,8,0.25,1,0.25,0.06,0.5,1,1,0.5,0.5,CCNCC1(C)CN(c2c(F)cc3c(=O)c(C(=O)O)cn4c3c2OC[C@@H]4C)C1,,,
0.5,1,0.015,0.5,0.12,0.06,0.12,0.06,0.015,0.06,0.12,CNC1(C)CN(c2c(F)cc3c(=O)c(C(=O)O)cn4c3c2OC[C@@H]4C)C1,,,
0.25,0.5,0.06,1,0.06,0.015,0.06,0.25,0.12,0.12,0.06,Cc1c(F)c(N2C[C@H](N)[C@H]2C)nc2c1c(=O)c(C(=O)O)cn2-c1ccc(F)cc1F,,,
1,1,0.06,,,0.06,,0.06,,0.06,,CCn1cc(C(=O)O)c(=O)c2cc(F)c(N3CC(N)C3C)c(F)c21 (stereo not given),5.1,4,56
,,0.015,0.06,,0.03,0.06,0.03,0.03,0.03,,CC1C(N)CN1c1cc2c(cc1F)c(=O)c(C(=O)O)cn2C1CC1 (stereo not given),22.3,3.5,108
2,2,0.25,1,1,0.25,0.25,0.25,0.25,0.25,0.25,C[C@H]1[C@@H](N)CN1c1c(F)cc2c(=O)c(C(=O)O)cn(C3CC3)c2c1F,,,
2,4,0.12,0.5,0.12,0.06,0.5,0.25,0.12,0.5,0.25,C[C@H]1COc2c(N3CC(C)(N(C)C)C3)c(F)cc3c(=O)c(C(=O)O)cn1c23,,,
0.06,,0.015,0.06,0.015,0.015,0.015,0.015,0.015,0.015,0.015,CC1C(N)CN1c1c(F)c(N)c2c(=O)c(C(=O)O)cn(C3CC3)c2c1F (stereo not given),8.7,4.2,102
2,2,0.25,1,0.5,0.12,1,0.5,0.5,0.25,0.25,C[C@@H]1[C@@H](N)CN1c1c(F)cc2c(=O)c(C(=O)O)cn(-c3ccc(F)cc3F)c2c1Cl,,,
0.12,0.5,0.12,0.25,0.12,0.25,0.25,0.12,0.12,0.12,0.12,Cc1c(F)c(N2C[C@H](N)[C@H]2C)nc2c1c(=O)c(C(=O)O)cn2C1CC1,,,
0.25,4,0.25,0.25,0.5,0.12,0.5,0.25,2,0.25,0.5,C[C@@H]1[C@@H](N)CN1c1c(F)cc2c(=O)c(C(=O)O)cn(C3CC3)c2c1Cl,19.1,18.4,147
1,1,0.12,1,,0.06,,,0.06,,,CC1C(N)CN1c1nc2c(cc1F)c(=O)c(C(=O)O)cn2-c1ccc(F)cc1F (stereo not given),8.9,3.3,140
1,2,0.06,0.5,,0.03,,,,,,CC1C(N)CN1c1cc2c(cc1F)c(=O)c(C(=O)O)cn2-c1ccc(F)cc1F (stereo not given),8.1,6,78
2,4,0.06,0.25,0.12,0.015,0.06,0.12,0.015,0.06,0.12,C[C@H]1COc2c(N3CC(N(C)C)C3)c(F)cc3c(=O)c(C(=O)O)cn1c23,,,
,0.5,0.03,0.06,,0.03,0.06,0.03,0.03,0.03,,CC1C(N)CN1c1nc2c(cc1F)c(=O)c(C(=O)O)cn2C1CC1 (stereo not given),13.8,3.5,95
0.12,0.25,0.015,0.25,0.06,0.06,0.12,0.06,0.015,0.015,0.12,C[C@H]1COc2c(N3CC(N)C3)c(F)cc3c(=O)c(C(=O)O)cn1c23,,,
0.12,0.5,0.03,0.5,0.12,0.03,0.12,0.12,0.25,0.12,0.06,C[C@@H]1[C@@H](N)CN1c1c(F)c(N)c2c(=O)c(C(=O)O)cn(-c3ccc(F)cc3F)c2c1F,,,
4,32,8,8,4,2,4,8,8,4,4,"CC1COc2c(N3CC(C)(N)C3)c(F)cc3c(=O)c(C(=O)O)cn1c23 (single isomer, unassigned)",,,
